Source: ChEMBL document CHEMBL1212764, “Antimicrobial resistance in Haemophilus influenzae respiratory tract isolates in Korea: results of a nationwide acute respiratory infections surveillance” (2010)
Values after ≈ are worked out from the molar mass of the structure shown.

How the values were obtained:
Type in all cases: functional
Haemophilus influenzae [1] = assay: Antimicrobial activity against Haemophilus influenzae isolate by broth microdilution method
Outline: (§1)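 Broth microdilution MIC in freshly prepared Haemophilus test medium per 2008 CLSI guidelines; H. influenzae ATCC 49247 and ATCC 49766 as control strains. Isolates from outpatient nasal aspirates (no prior antibiotics), cultured on blood agar with S. aureus streak and chocolate agar. PBP3 substitutions deduced from ftsI sequencing against the Rd strain; β-lactamase genes (TEM-1, ROB-1) detected by PCR.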

Haemophilus influenzae [2] = assay: Antimicrobial activity against beta-lactamase-negative, ampicillin-sensitive Haemophilus influenzae by broth microdilution method; outline: as §1
Haemophilus influenzae [3] = assay: Antimicrobial activity against Beta-lactamase-positive, ampicillin-resistant Haemophilus influenzae by broth microdilution method; outline: as §1
Haemophilus influenzae [4] = assay: Antimicrobial activity against Beta-lactamase-negative, ampicillin-resistant Haemophilus influenzae by broth microdilution method; outline: as §1
Haemophilus influenzae [5] = assay: Antimicrobial activity against Beta-lactamase-positive, ampicillin-cluvulanate-resistant Haemophilus influenzae by broth microdilution method; outline: as §1
Haemophilus influenzae [6] = assay: Antimicrobial activity against Beta-lactamase-negative, ampicillin-resistant Haemophilus influenzae with Asp350Asn, Ser357Asp, Met377Ile, Ser385Thr, Arg517His substitutions in penicillin-binding protein 3 by broth microdilution method; outline: as §1
Haemophilus influenzae [7] = assay: Antimicrobial activity against Beta-lactamase-negative, ampicillin-resistant Haemophilus influenzae with Gly490Glu, Asn526Lys substitutions in penicillin-binding protein 3 by broth microdilution method; outline: as §1
Haemophilus influenzae [8] = assay: Antimicrobial activity against Beta-lactamase-negative, ampicillin-resistant Haemophilus influenzae with Asp350Asn, Met377Ile, Asn526Lys substitutions in penicillin-binding protein 3 by broth microdilution method; outline: as §1
Haemophilus influenzae [9] = assay: Antimicrobial activity against Beta-lactamase-negative, ampicillin-resistant Haemophilus influenzae with Asp350Asn, Met377Ile, Gly490Glu, Asn526Lys substitutions in penicillin-binding protein 3 by broth microdilution method; outline: as §1
Haemophilus influenzae [10] = assay: Antimicrobial activity against Beta-lactamase-negative, ampicillin-resistant Haemophilus influenzae with Ala502Val, Asn526Lys substitutions in penicillin-binding protein 3 by broth microdilution method; outline: as §1
Haemophilus influenzae [11] = assay: Antimicrobial activity against Beta-lactamase-negative, ampicillin-resistant Haemophilus influenzae with Asp350Asn, Met377Ile, Ala502Val, Asn526Lys substitutions in penicillin-binding protein 3 by broth microdilution method; outline: as §1
Haemophilus influenzae [12] = assay: Antimicrobial activity against Beta-lactamase-negative, ampicillin-resistant Haemophilus influenzae with Asp350Asn, Met377Ile, Gly490Glu, Ala502Val, Asn526Lys substitutions in penicillin-binding protein 3 by broth microdilution method; outline: as §1
Haemophilus influenzae [13] = assay: Antimicrobial activity against Beta-lactamase-negative, ampicillin-resistant Haemophilus influenzae with Ser311Pro, Ala502Thr, Asn526Lys substitutions in penicillin-binding protein 3 by broth microdilution method; outline: as §1
Haemophilus influenzae [14] = assay: Antimicrobial activity against Beta-lactamase-negative, ampicillin-resistant Haemophilus influenzae with Ile449Val, Ala502Thr, Asn526Lys substitutions in penicillin-binding protein 3 by broth microdilution method; outline: as §1
Haemophilus influenzae [15] = assay: Antimicrobial activity against Beta-lactamase-negative, ampicillin-resistant Haemophilus influenzae with Asp350Asn, Ser357Asp, Met377Ile, Ser385Thr, Ala502Thr, Asn526Lys substitutions in penicillin-binding protein 3 by broth microdilution method; outline: as §1
Haemophilus influenzae [16] = assay: Antimicrobial activity against Beta-lactamase-negative, ampicillin-resistant Haemophilus influenzae with Asp350Asn, Ser357Asp, Ser385Thr, Leu389Phe, Ala502Thr, Asn526Lys substitutions in penicillin-binding protein 3 by broth microdilution method; outline: as §1
Haemophilus influenzae [17] = assay: Antimicrobial activity against Beta-lactamase-negative, ampicillin-resistant Haemophilus influenzae with Ile449Val, Asn526Lys substitutions in penicillin-binding protein 3 by broth microdilution method; outline: as §1
Haemophilus influenzae [18] = assay: Antimicrobial activity against Beta-lactamase-negative, ampicillin-resistant Haemophilus influenzae with Asp350Asn, Ser357Asp, Met377Ile, Ser385Thr, Leu389Phe, substitutions in penicillin-binding protein 3 by broth microdilution method; outline: as §1
Haemophilus influenzae [19] = assay: Antimicrobial activity against Beta-lactamase-negative, ampicillin-resistant Haemophilus influenzae with penicillin-binding protein 3 by broth microdilution method; outline: as §1
Haemophilus influenzae [20] = assay: Antimicrobial activity against Beta-lactamase-positive, ampicillin-cluvulanate-resistant Haemophilus influenzae with Asp350Asn, Ser357Asp, Met377Ile, Ser385Thr, Arg517His substitutions in penicillin-binding protein 3 by broth microdilution method; outline: as §1
Haemophilus influenzae [21] = assay: Antimicrobial activity against Beta-lactamase-positive, ampicillin-cluvulanate-resistant Haemophilus influenzae with Asp350Asn, Met377Ile, Asn526Lys substitutions in penicillin-binding protein 3 by broth microdilution method; outline: as §1
Haemophilus influenzae [22] = assay: Antimicrobial activity against Beta-lactamase-positive, ampicillin-cluvulanate-resistant Haemophilus influenzae with Asp350Asn, Met377Ile, Ser385Thr, Asn526Lys substitutions in penicillin-binding protein 3 by broth microdilution method; outline: as §1
Haemophilus influenzae [23] = assay: Antimicrobial activity against Beta-lactamase-positive, ampicillin-cluvulanate-resistant Haemophilus influenzae with Asp350Asn, Met377Ile, Ala502Val, Asn526Lys substitutions in penicillin-binding protein 3 by broth microdilution method; outline: as §1
Haemophilus influenzae [24] = assay: Antimicrobial activity against Beta-lactamase-positive, ampicillin-cluvulanate-resistant Haemophilus influenzae with Ala502Val, Asn526Lys substitutions in penicillin-binding protein 3 by broth microdilution method; outline: as §1
Haemophilus influenzae [25] = assay: Antimicrobial activity against Beta-lactamase-positive, ampicillin-cluvulanate-resistant Haemophilus influenzae with Asp350Asn, Met377Ile, Gly490Glu, Ala502Val, Asn526Lys substitutions in penicillin-binding protein 3 by broth microdilution method; outline: as §1
Haemophilus influenzae [26] = assay: Antimicrobial activity against Beta-lactamase-positive, ampicillin-cluvulanate-resistant Haemophilus influenzae with Ala368Thr, Ala502Thr, Asn526Lys substitutions in penicillin-binding protein 3 by broth microdilution method; outline: as §1
Haemophilus influenzae [27] = assay: Antimicrobial activity against Beta-lactamase-positive, ampicillin-cluvulanate-resistant Haemophilus influenzae with Asp350Asn, Ser357Asp, Ala437Ser, Ala502Thr, Asn526Lys substitutions in penicillin-binding protein 3 by broth microdilution method; outline: as §1
Haemophilus influenzae [28] = assay: Antimicrobial activity against Beta-lactamase-positive, ampicillin-cluvulanate-resistant Haemophilus influenzae with Asp350Asn, Ala502Thr, Asn526Lys substitutions in penicillin-binding protein 3 by broth microdilution method; outline: as §1
Haemophilus influenzae [29] = assay: Antimicrobial activity against Beta-lactamase-positive, ampicillin-cluvulanate-resistant Haemophilus influenzae with Ile449Val, Asn526Lys substitutions in penicillin-binding protein 3 by broth microdilution method; outline: as §1
Haemophilus influenzae [30] = assay: Antimicrobial activity against Beta-lactamase-positive, ampicillin-cluvulanate-resistant Haemophilus influenzae with Asp350Asn, Ala437Ser substitutions in penicillin-binding protein 3 by broth microdilution method; outline: as §1

CC1(C)S[C@@H]2[C@H](NC(=O)[C@H](N)c3ccccc3)C(=O)N2[C@H]1C(=O)O [AMPICILLIN]
MIC50 (Haemophilus influenzae [1]): 16 µg/mL (≈ 45.8 µM)
MIC90 (Haemophilus influenzae [1]): 256 µg/mL (≈ 733 µM)
MIC50 (Haemophilus influenzae [2]): 1 µg/mL (≈ 2.86 µM)
MIC90 (Haemophilus influenzae [2]): 1 µg/mL (≈ 2.86 µM)
MIC50 (Haemophilus influenzae [3]): 128 µg/mL (≈ 366 µM)
MIC90 (Haemophilus influenzae [3]): 256 µg/mL (≈ 733 µM)
MIC50 (Haemophilus influenzae [4]): 2 µg/mL (≈ 5.72 µM)
MIC90 (Haemophilus influenzae [4]): 8 µg/mL (≈ 22.9 µM)
MIC50 (Haemophilus influenzae [5]): 256 µg/mL (≈ 733 µM)
MIC90 (Haemophilus influenzae [5]): > 512 µg/mL
MIC (Haemophilus influenzae [6]): 2 µg/mL (≈ 5.72 µM)
MIC (Haemophilus influenzae [7]): 4 µg/mL (≈ 11.4 µM)
MIC (Haemophilus influenzae [8]): 4 µg/mL (≈ 11.4 µM)
MIC (Haemophilus influenzae [9]): 4 µg/mL (≈ 11.4 µM)
MIC (Haemophilus influenzae [10]): 2.2 µg/mL (≈ 6.3 µM)
MIC (Haemophilus influenzae [11]): 2.2 µg/mL (≈ 6.3 µM)
MIC (Haemophilus influenzae [12]): 2.2 µg/mL (≈ 6.3 µM)
MIC (Haemophilus influenzae [13]): 2.8 µg/mL (≈ 8.01 µM)
MIC (Haemophilus influenzae [14]): 2.8 µg/mL (≈ 8.01 µM)
MIC (Haemophilus influenzae [15]): 2.8 µg/mL (≈ 8.01 µM)
MIC (Haemophilus influenzae [16]): 2.8 µg/mL (≈ 8.01 µM)
MIC (Haemophilus influenzae [17]): 2.7 µg/mL (≈ 7.73 µM)
MIC (Haemophilus influenzae [17]; Haemophilus influenzae, read-out: MIC): 2.7 µg/mL (≈ 7.73 µM)
MIC (Haemophilus influenzae [18]): 5.3 µg/mL (≈ 15.2 µM)
MIC (Haemophilus influenzae [19]): 2 µg/mL (≈ 5.72 µM)
MIC (Haemophilus influenzae [20]): 192 µg/mL (≈ 549 µM)
MIC (Haemophilus influenzae [21]): 288 µg/mL (≈ 824 µM)
MIC (Haemophilus influenzae [22]): 288 µg/mL (≈ 824 µM)
MIC (Haemophilus influenzae [23]): 230 µg/mL (≈ 658 µM)
MIC (Haemophilus influenzae [24]): 230 µg/mL (≈ 658 µM)
MIC (Haemophilus influenzae [25]): 230 µg/mL (≈ 658 µM)
MIC (Haemophilus influenzae [26]): 208 µg/mL (≈ 595 µM)
MIC (Haemophilus influenzae [27]): 208 µg/mL (≈ 595 µM)
MIC (Haemophilus influenzae [28]): 208 µg/mL (≈ 595 µM)
MIC (Haemophilus influenzae [29]): 512 µg/mL (≈ 1470 µM)
MIC (Haemophilus influenzae [30]): 512 µg/mL (≈ 1470 µM)

C[C@H]1COc2c(N3CCN(C)CC3)c(F)cc3c(=O)c(C(=O)O)cn1c23.C[C@H]1COc2c(N3CCN(C)CC3)c(F)cc3c(=O)c(C(=O)O)cn1c23.O [LEVOFLOXACIN]
MIC50 (Haemophilus influenzae [1]): 0.016 µg/mL
MIC90 (Haemophilus influenzae [1]): 0.031 µg/mL
MIC50 (Haemophilus influenzae [2]): 0.016 µg/mL
MIC90 (Haemophilus influenzae [2]): 0.031 µg/mL
MIC50 (Haemophilus influenzae [3]): 0.016 µg/mL
MIC90 (Haemophilus influenzae [3]): 0.031 µg/mL
MIC50 (Haemophilus influenzae [4]): 0.016 µg/mL
MIC90 (Haemophilus influenzae [4]): 0.016 µg/mL
MIC50 (Haemophilus influenzae [5]): 0.016 µg/mL
MIC90 (Haemophilus influenzae [5]): 0.031 µg/mL

N[C@@H](C(=O)N[C@@H]1C(=O)N2C(C(=O)O)=C(Cl)CS[C@H]12)c1ccccc1 [CEFACLOR ANHYDROUS]
MIC50 (Haemophilus influenzae [1]): 8 µg/mL (≈ 21.8 µM)
MIC90 (Haemophilus influenzae [1]): 32 µg/mL (≈ 87 µM)
MIC50 (Haemophilus influenzae [2]): 8 µg/mL (≈ 21.8 µM)
MIC90 (Haemophilus influenzae [2]): 16 µg/mL (≈ 43.5 µM)
MIC50 (Haemophilus influenzae [3]): 8 µg/mL (≈ 21.8 µM)
MIC90 (Haemophilus influenzae [3]): 32 µg/mL (≈ 87 µM)
MIC50 (Haemophilus influenzae [4]): 8 µg/mL (≈ 21.8 µM)
MIC90 (Haemophilus influenzae [4]): 32 µg/mL (≈ 87 µM)
MIC50 (Haemophilus influenzae [5]): 8 µg/mL (≈ 21.8 µM)
MIC90 (Haemophilus influenzae [5]): 64 µg/mL (≈ 174 µM)
